Assay [1] has as its system Influenza A virus. The experiment in a line: Antiviral activity against Influenza virus A/Puerto Rico/8/34 H1N1 infected in dog MDCK cells assessed as inhibition of viral replication at 10 ug/mL incubated at 1 hr post-infection measured after 24 hrs by hemagglutininating unit assay relative to control. The format is functional. The note with it: A/Puerto Rico/8/1934(H1N1). In short, it runs like this:
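MDCK cells infected with PR8; 1 h after adsorption they were washed, and compound (5–20 μg/ml) or DMSO was added and kept on throughout. Virus released into the supernatant was titrated by HAU assay 24 h p.i. Yield is a percentage of control infected cells given 0.02% DMSO. Means of four experiments, each in duplicate.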

The test system of assay [2] is Influenza A virus. In words: Antiviral activity against Influenza virus A/Puerto Rico/8/34 H1N1 infected in dog MDCK cells at 20 ug/mL incubated for 24 hrs post-infection followed by compound washout measured after 24 hrs by hemagglutininating unit assay relative to control. The format is functional, A/Puerto Rico/8/1934(H1N1). In short, it runs like this: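 Compound added to PR8-infected MDCK cells immediately after virus challenge, then removed at 2, 4, 6, 8 or 24 h p.i. Supernatant virus yield was measured by HAU at 24 h p.i. and expressed as a percentage of DMSO-treated control infected cells. Means of two experiments, each in duplicate.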

The values that follow come from ChEMBL document CHEMBL2146419, “Effects of polyphenol compounds on influenza A virus replication and definition of their mechanism of action” (Bioorg Med Chem, 2012).

Consider `O=C(/C=C/c1ccc(O)cc1)c1ccc(O)cc1O` [ISOLIQUIRITIGENIN], for which the inhibition at 10 µg/mL in assay [1] worked out at 75%. With `O=C1/C(=C/c2ccc(O)c(O)c2)COC/C1=C\c1ccc(O)c(O)c1`, the Activity in assay [2] came to 75%.

As a reminder, the inhibition is the relative decrease from the control value, in per cent.
